Laboratory results published in ChEMBL document CHEMBL1148783, “Selection of a respiratory syncytial virus fusion inhibitor clinical candidate, part 1: improving the pharmacokinetic profile using the structure-property relationship” (J Med Chem, 2007).

What was measured:
[1] = Half life (24 to 96 hrs) in Sprague-Dawley rat lung; assay type: ADME, tissue-based
In short: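 Lung half-life came from IV-dosed male Sprague-Dawley rats (1 mg/kg, 10 min tail-vein infusion), with three animals per time point. Lungs were homogenized in water (1/9 w/v) and analyzed by LC-MS/MS, using the concentrations measured between 24 and 96 h post-dose.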

[2] = Cytotoxicity against HeLaM cells; assay type: cell-based, M-HeLa; conditions: human
[3] = tested on: Respiratory syncytial virus; assay: Antiviral activity against RSV in HeLaM cells; assay type: functional, organism-based; conditions: human respiratory syncytial virus
In short: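 HeLaM epithelial-like cells infected with RSV with or without a range of compound concentrations, with virus, cell and cytotoxicity controls and ribavirin as reference in each test. After one week of incubation, viability was read by MTT and spectrophotometric OD. pEC50 was calculated from the OD values.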

[4] = Drug level in Sprague-Dawley rat lung after 24 hrs; assay type: ADME, tissue-based; conditions: read-out: Drug uptake
In short: (§1)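 Male Sprague-Dawley rats (250-300 g) were given a 10 min tail-vein infusion at a final dose of 1 mg/kg. Three rats per time point were killed at 4, 24, 96 and 168 h. Plasma was taken from EDTA blood, and lung was homogenized 1/9 w/v in demineralized water. Samples were stored at ≤-18 °C and quantified by a qualified LC-MS/MS method.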

[5] = Drug level in Sprague-Dawley rat lung after 168 hrs; assay type: ADME, tissue-based; conditions: read-out: Drug uptake; in short: as §1
[6] = Drug level in Sprague-Dawley rat plasma after 4 hrs; assay type: ADME, cell-free; conditions: read-out: Drug uptake; in short: as §1
[7] = Drug level in Sprague-Dawley rat lung after 4 hrs; assay type: ADME, tissue-based; conditions: read-out: Drug uptake; in short: as §1
[8] = Drug level in Sprague-Dawley rat plasma after 24 hrs; assay type: ADME, cell-free; conditions: read-out: Drug uptake; in short: as §1
[9] = Drug level in Sprague-Dawley rat lung after 96 hrs; assay type: ADME, tissue-based; conditions: read-out: Drug uptake; in short: as §1

`Cc1cc(C)c2nc(NCCCN)n(Cc3nc(C)ccc3O)c2c1` showed a half-life [1] of 68 h, a CC50 [2] of over 100 µM and an EC50 [3] of 0.000251 µM.

Molecule `Cc1ccc(O)c(Cn2c(NC3CCN(CCN4CCCC4)CC3)nc3c(C)cccc32)n1` has a half-life [1] of 206 h, a CC50 [2] of 39.8 µM and an EC50 [3] of 0.01 µM.

Work on `Cc1ccc(O)c(Cn2c(NC3CCN(C)CC3)nc3c(C)cccc32)n1` yielded a CC50 [2] of 50.1 µM and an EC50 [3] of 0.158 µM.

With `Cc1ccc(O)c(Cn2c(NC3CCN(CCN)CC3)nc3c(C)cccc32)n1` [JNJ 2408068] the concentration at 24 h [4] was 0.559 µg/mL, the half-life [1] was 153 h and the concentration at 168 h [5] was 0.387 µg/mL. The CC50 [2] was over 100 µM, the concentration at 4 h [6] was 0.00097 µg/mL and the EC50 [3] was 0.000251 µM. For the same molecule, the concentration at 4 h [7] was 0.576 µg/mL, the concentration at 24 h [8] was 0.00033 µg/mL and the concentration at 96 h [9] was 0.439 µg/mL.

For `Cc1ccc(O)c(Cn2c(NC3CCN(CCN)CC3)nc3ccccc32)n1`, the half-life [1] was 211 h, the CC50 [2] was over 100 µM and the EC50 [3] was 0.000316 µM.

`Cc1ccc(O)c(Cn2c(NC3CCN(CCC(=O)O)CC3)nc3c(C)cccc32)n1` showed a CC50 [2] of over 100 µM and an EC50 [3] of 0.158 µM.

In the case of `Cc1cc(C)c2nc(NCC(O)CO)n(Cc3nc(C)ccc3O)c2c1` (stereo not drawn), the half-life [1] is reported as under 24 h, the CC50 [2] is reported as 50.1 µM and the EC50 [3] is reported as 0.0398 µM.

Molecule `Cc1ccc(O)c(Cn2c(NC3CCN(CCC(C)C)CC3)nc3c(C)cccc32)n1` has a CC50 [2] of over 100 µM and an EC50 [3] of 0.631 µM.

For `CC(=O)NCCNc1nc2c(C)cc(C)cc2n1Cc1nc(C)ccc1O`, the CC50 [2] was 12.6 µM and the EC50 [3] was 5.01 µM.

For `CNS(=O)(=O)CCCN1CCC(Nc2nc3c(C)cccc3n2Cc2nc(C)ccc2O)CC1`, the half-life [1] was 32 h, the CC50 [2] was 79.4 µM and the EC50 [3] was 0.0501 µM.

`Cc1ccc(O)c(Cn2c(NC3CCN(CC(O)CN(C)C)CC3)nc3c(C)cccc32)n1` (stereo not drawn) gave a half-life [1] of 556 h, a CC50 [2] of over 100 µM and an EC50 [3] of 0.00316 µM.

`Cc1cc(C)c2nc(NCCCN3CCOCC3)n(Cc3nc(C)ccc3O)c2c1` showed a half-life [1] of 14 h, a CC50 [2] of 50.1 µM and an EC50 [3] of 0.126 µM.

For `Cc1cc(C)c2nc(NCCc3ccccc3)n(Cc3nc(C)ccc3O)c2c1`, the CC50 [2] was 6.31 µM and the EC50 [3] was over 100 µM.

`Cc1cc(C)c2nc(NCCCN3CCN(C)CC3)n(Cc3nc(C)ccc3O)c2c1` showed a half-life [1] of 80 h, a CC50 [2] of 50.1 µM and an EC50 [3] of 0.0251 µM.

Molecule `CCCCNc1nc2c(C)cc(C)cc2n1Cc1nc(C)ccc1O` has a CC50 [2] of 7.94 µM and an EC50 [3] of over 100 µM.

For `NCCN1CCC(Nc2nc3ccccc3[nH]2)CC1`, the concentration at 24 h [4] was 0.295 µg/mL, the concentration at 168 h [5] was 0.0378 µg/mL and the concentration at 4 h [6] was 0.0118 µg/mL. For the same molecule, the concentration at 4 h [7] was 0.247 µg/mL, the concentration at 24 h [8] was 0.0061 µg/mL and the concentration at 96 h [9] was 0.0837 µg/mL.

In the case of `Cc1ccc(O)c(Cn2c(NC3CCN(CC(O)C(C)(C)C)CC3)nc3c(C)cccc32)n1` (stereo not drawn), the CC50 [2] is reported as 39.8 µM and the EC50 [3] is reported as 0.794 µM.

In the case of `Cc1ccc(O)c(Cn2c(NC3CCN(CCN4CCOCC4)CC3)nc3c(C)cccc32)n1`, the half-life [1] is reported as 35 h, the CC50 [2] is reported as 63.1 µM and the EC50 [3] is reported as 0.158 µM.

`Cc1cc(C)c2nc(NCCNc3ccccc3)n(Cc3nc(C)ccc3O)c2c1` showed a CC50 [2] of 3.16 µM and an EC50 [3] of over 100 µM.

`Cc1ccc(O)c(Cn2c(NC3CCN(CCC(N)=O)CC3)nc3c(C)cccc32)n1` showed a half-life [1] of 46 h, a CC50 [2] of over 100 µM and an EC50 [3] of 0.0501 µM.

For `Cc1ccc(O)c(Cn2c(NC3CCN(CCO)CC3)nc3c(C)cccc32)n1`, the half-life [1] was 29 h, the CC50 [2] was over 100 µM and the EC50 [3] was 0.02 µM.

Molecule `CNCCCNc1nc2c(C)cc(C)cc2n1Cc1nc(C)ccc1O` has a half-life [1] of 93 h, a CC50 [2] of 50.1 µM and an EC50 [3] of 0.000631 µM.

`Cc1cc(C)c2nc(NCCCO)n(Cc3nc(C)ccc3O)c2c1` showed a CC50 [2] of 63.1 µM and an EC50 [3] of 0.158 µM.

With `Cc1ccc(O)c(Cn2c(NC3CCN(CCCS(N)(=O)=O)CC3)nc3c(C)cccc32)n1` the half-life [1] was 57 h, the CC50 [2] was over 100 µM and the EC50 [3] was 0.0126 µM.

`Cc1ccc(O)c(Cn2cnc3c(C)cccc32)n1` showed a concentration at 4 h [7] of 0.0039 µg/mL.
